Legend:
[1] = biological target: GABA-A receptor; anion channel (Rattus norvegicus) (UniProt O09028+P15431+P18506+P18508+P19969+P20236+P23574+P23576+P28471+P28473+P30191+P62813+P63079+P63138+Q91ZM7+Q9ES14); experiment: Displacement of [3H]-muscimol from rat brain GABAA receptor at 10 uM incubated for 90 mins under dark condition by scintillation counting analysis relative to control
[2] = biological target: 5-hydroxytryptamine receptor 1E (Homo sapiens) (UniProt P28566); experiment: Displacement of [3H]-5-HT from human 5HT1E stably expressed in HEK cell membranes at 10 uM incubated for 90 mins under dark condition by scintillation counting analysis relative to control
CYP2C9 = CYP2C9 (Homo sapiens, UniProt P11712); experiment: Inhibition of CYP2C9 (unknown origin) at 10 uM relative to control; format: ADME
Chain of CYP2C9 (P11712 whole entry, canonical isoform): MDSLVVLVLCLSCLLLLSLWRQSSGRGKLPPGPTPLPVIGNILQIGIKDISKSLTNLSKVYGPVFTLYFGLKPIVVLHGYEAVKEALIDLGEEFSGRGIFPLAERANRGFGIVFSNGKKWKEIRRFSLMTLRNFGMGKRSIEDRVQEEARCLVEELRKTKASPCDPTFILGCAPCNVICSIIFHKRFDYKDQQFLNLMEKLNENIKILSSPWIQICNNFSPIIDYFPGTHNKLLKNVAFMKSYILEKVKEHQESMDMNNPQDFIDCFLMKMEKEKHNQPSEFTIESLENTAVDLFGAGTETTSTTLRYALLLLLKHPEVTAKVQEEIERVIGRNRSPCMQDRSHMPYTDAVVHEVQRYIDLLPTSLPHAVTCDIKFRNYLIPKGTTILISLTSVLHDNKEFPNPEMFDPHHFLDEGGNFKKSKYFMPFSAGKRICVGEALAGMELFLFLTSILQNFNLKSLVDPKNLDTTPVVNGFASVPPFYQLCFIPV
Summary of the method: (§1)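 Each CYP isoform inhibition assay run with test compound at 10 µM; reported as percent inhibition.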

5-HT2A receptor = 5-HT2A receptor (Homo sapiens, UniProt P28223); experiment: Displacement of [3H]-ketanserin from 5HT2A (unknown origin) at 10 uM incubated for 90 mins under dark condition by scintillation counting analysis relative to control; conditions: probe [3H]-ketanserin
Chain of 5-HT2A receptor (P28223 whole entry): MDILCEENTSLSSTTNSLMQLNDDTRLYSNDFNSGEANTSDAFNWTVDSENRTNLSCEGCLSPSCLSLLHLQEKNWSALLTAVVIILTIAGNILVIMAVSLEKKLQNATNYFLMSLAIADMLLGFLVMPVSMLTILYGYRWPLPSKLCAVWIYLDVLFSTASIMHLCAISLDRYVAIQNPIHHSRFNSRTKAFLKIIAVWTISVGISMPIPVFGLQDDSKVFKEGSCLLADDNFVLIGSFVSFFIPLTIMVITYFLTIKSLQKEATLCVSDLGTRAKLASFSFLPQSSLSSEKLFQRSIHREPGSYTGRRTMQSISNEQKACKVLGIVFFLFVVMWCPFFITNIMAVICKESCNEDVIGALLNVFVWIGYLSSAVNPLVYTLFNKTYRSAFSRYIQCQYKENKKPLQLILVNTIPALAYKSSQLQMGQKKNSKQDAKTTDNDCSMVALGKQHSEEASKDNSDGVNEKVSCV

[3] = biological target: Sodium-dependent dopamine transporter (Homo sapiens) (UniProt Q01959); experiment: Displacement of [3H]-WIN35428 from human DAT expressed in HEK cell membranes at 10 uM incubated for 90 mins under dark condition by scintillation counting analysis relative to control
Chain of Sodium-dependent dopamine transporter (Homo sapiens) (Q01959 whole entry): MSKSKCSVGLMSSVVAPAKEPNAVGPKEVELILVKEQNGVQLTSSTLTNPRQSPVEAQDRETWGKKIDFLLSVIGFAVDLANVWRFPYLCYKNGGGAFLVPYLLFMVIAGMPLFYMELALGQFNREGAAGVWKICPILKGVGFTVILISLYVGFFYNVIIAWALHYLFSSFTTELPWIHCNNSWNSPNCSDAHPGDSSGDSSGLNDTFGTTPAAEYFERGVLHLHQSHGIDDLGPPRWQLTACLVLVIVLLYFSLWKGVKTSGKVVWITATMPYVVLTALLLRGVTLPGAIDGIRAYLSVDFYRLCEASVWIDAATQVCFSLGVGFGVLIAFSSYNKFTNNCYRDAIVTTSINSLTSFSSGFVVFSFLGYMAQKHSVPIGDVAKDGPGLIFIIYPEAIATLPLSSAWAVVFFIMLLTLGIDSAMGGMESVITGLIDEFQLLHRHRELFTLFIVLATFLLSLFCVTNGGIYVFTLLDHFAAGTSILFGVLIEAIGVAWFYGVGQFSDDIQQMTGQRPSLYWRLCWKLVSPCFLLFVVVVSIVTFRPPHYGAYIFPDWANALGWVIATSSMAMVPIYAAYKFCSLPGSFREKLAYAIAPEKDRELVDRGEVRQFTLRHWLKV

CYP2D6 = CYP2D6 (Homo sapiens, UniProt P10635); experiment: Inhibition of CYP2D6 (unknown origin) at 10 uM relative to control; format: ADME; summary of the method: as §1
Chain of CYP2D6 (P10635 whole entry): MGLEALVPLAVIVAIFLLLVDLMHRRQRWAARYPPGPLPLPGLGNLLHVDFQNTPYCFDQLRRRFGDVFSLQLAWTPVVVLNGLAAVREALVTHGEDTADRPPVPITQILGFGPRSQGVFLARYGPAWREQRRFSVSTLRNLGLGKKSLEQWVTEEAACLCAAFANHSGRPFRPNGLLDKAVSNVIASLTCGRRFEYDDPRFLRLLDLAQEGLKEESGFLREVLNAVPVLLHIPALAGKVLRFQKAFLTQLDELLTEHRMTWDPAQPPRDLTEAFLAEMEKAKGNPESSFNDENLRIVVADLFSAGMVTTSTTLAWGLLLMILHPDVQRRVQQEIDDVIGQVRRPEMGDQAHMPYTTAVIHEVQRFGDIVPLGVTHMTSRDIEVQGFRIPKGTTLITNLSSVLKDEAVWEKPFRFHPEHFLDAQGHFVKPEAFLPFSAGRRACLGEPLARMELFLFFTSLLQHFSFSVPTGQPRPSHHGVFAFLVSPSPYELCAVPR

[4] = biological target: 5-hydroxytryptamine receptor 1A (Homo sapiens) (UniProt P08908); experiment: Displacement of [3H]-8-OH-DPAT from human 5HT1A stably expressed in CHO cell membranes at 10 uM incubated for 90 mins under dark condition by scintillation counting analysis relative to control
[5] = biological target: Mu-type opioid receptor (Homo sapiens) (UniProt P35372); experiment: Displacement of [3H]-DAMGO from human mu opioid receptor stably expressed in HEK cell membranes at 10 uM incubated for 90 mins under dark condition by scintillation counting analysis relative to control
Chain of Mu-type opioid receptor (Homo sapiens) (P35372 whole entry): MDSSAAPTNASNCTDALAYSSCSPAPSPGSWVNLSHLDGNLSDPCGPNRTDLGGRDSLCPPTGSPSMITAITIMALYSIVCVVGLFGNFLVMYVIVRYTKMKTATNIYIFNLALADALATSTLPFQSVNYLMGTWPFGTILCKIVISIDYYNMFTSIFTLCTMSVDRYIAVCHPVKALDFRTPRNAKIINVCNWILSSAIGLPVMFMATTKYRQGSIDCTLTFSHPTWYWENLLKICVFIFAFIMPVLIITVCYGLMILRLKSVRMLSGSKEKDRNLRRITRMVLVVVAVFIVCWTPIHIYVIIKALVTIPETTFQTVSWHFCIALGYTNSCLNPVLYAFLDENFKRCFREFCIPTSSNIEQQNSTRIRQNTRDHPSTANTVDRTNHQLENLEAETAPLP

[6] = biological target: Alpha-2A adrenergic receptor (Homo sapiens) (UniProt P08913); experiment: Displacement of [3H]-rauwolscine from human adrenergic alpha2A receptor transiently expressed in HEKT cell membranes at 10 uM incubated for 90 mins under dark condition by scintillation counting analysis relative to control
Chain of Alpha-2A adrenergic receptor (Homo sapiens) (P08913 whole entry): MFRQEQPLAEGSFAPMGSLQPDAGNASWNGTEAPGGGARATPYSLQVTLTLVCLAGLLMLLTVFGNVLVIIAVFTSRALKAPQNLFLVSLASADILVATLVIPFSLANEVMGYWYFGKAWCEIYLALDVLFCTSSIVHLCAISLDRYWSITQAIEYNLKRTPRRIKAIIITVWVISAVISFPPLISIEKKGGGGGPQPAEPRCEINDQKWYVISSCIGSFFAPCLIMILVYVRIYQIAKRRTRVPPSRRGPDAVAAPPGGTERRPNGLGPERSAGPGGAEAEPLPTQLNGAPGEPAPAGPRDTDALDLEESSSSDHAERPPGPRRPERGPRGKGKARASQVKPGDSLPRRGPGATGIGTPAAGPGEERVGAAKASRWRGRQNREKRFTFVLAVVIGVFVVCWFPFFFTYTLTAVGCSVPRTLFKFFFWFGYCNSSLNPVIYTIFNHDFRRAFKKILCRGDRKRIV

[7] = biological target: 5-hydroxytryptamine receptor 7 (Homo sapiens) (UniProt P34969); experiment: Displacement of [3H]-LSD from human 5HT7A stably expressed in HEK cell membranes at 10 uM incubated for 90 mins under dark condition by scintillation counting analysis relative to control
Chain of 5-hydroxytryptamine receptor 7 (Homo sapiens) (P34969 whole entry): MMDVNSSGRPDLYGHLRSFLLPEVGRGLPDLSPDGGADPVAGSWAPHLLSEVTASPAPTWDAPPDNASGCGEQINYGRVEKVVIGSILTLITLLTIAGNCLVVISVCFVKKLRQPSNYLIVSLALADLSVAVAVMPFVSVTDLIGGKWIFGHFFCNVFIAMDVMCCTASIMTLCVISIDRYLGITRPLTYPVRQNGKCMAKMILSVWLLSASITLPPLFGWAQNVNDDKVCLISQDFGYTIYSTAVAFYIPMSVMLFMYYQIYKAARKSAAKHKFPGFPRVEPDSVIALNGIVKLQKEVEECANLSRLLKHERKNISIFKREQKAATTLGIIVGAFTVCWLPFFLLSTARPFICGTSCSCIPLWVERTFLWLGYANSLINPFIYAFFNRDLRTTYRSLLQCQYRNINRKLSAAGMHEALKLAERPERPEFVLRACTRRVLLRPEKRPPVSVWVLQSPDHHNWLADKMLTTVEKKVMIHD

[8] = biological target: T1, 5-hydroxytryptamine receptor 2C (Homo sapiens, UniProt P28335); experiment: Agonist activity at human 5HT2CR expressed in CHO cells assessed as increase in intracellular calcium release at 1 nM incubated for 15 mins measured at 1 secs interval for 120 secs by calcium 4 dye based FLIPR assay relative to 5-HT; format: cell-based; conditions: 0.001 µM
T1 sequence (P28335 whole entry): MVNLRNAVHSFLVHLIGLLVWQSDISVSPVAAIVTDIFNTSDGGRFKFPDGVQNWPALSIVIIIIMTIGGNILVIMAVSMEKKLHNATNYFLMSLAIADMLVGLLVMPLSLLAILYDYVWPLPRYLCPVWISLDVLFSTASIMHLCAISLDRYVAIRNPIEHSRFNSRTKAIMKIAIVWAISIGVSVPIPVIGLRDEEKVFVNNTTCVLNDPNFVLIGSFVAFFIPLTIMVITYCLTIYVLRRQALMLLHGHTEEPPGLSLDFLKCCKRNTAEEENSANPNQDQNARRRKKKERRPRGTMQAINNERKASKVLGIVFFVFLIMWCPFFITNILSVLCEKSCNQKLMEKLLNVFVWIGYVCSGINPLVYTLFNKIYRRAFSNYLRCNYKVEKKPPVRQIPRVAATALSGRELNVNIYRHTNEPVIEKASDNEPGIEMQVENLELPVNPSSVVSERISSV
Summary of the method: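 h5-HT2CR (unedited INI isoform) stably expressed in CHO cells; cells plated ~24 h, serum-free medium 3 h, then Calcium 4 dye with 2.5 mM probenecid in Ca/Mg-free HBSS pH 7.4 for 60 min at 37°C plus 15 min at room temperature. Compound given alone, read for 15 min before 5-HT. Peak fluorescence is expressed relative to the 5-HT Emax. 4-6 biological replicates, each in triplicate.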

[9] = biological target: 5-hydroxytryptamine receptor 1D (Homo sapiens) (UniProt P28221); experiment: Displacement of [3H]-GR125743 from human 5HT1D transiently expressed in HEKT cell membranes at 10 uM incubated for 90 mins under dark condition by scintillation counting analysis relative to control
Chain of 5-hydroxytryptamine receptor 1D (Homo sapiens) (P28221 whole entry): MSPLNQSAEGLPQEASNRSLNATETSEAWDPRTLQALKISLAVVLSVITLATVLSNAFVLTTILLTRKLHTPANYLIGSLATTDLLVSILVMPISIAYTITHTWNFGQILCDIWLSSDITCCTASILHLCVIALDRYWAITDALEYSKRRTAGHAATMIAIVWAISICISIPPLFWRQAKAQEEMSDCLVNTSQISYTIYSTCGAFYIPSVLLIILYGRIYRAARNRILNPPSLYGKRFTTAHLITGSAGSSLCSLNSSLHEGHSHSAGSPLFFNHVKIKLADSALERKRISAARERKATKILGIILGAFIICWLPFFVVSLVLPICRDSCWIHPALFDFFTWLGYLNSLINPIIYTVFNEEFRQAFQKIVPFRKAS

[10] = biological target: Alpha-1D adrenergic receptor (Homo sapiens) (UniProt P25100); experiment: Displacement of [3H]-prazosin from human adrenergic alpha1D receptor at 10 uM incubated for 90 mins under dark condition by scintillation counting analysis relative to control
Chain of Alpha-1D adrenergic receptor (Homo sapiens) (P25100 whole entry): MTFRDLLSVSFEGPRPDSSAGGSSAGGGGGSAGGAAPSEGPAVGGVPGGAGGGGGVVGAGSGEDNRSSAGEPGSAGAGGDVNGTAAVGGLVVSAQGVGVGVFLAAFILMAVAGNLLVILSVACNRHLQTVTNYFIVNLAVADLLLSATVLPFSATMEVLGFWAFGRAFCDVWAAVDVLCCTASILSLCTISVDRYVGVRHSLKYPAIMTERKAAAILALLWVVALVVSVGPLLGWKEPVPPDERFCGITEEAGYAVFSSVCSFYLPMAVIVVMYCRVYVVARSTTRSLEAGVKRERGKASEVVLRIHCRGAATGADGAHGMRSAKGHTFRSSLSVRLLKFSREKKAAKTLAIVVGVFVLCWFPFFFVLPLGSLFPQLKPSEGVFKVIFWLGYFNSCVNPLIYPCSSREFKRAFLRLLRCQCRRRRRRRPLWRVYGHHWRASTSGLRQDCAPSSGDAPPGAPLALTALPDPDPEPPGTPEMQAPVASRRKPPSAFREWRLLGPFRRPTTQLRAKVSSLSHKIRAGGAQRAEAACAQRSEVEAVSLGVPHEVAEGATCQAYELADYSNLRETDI

[11] = Fraction unbound in rat plasma; format: ADME, cell-free
Summary of the method: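 Free fraction measured in rat plasma.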

Rattus norvegicus = experiment: Potentiation of WAY163909-induced neurobiological activity in Sprague-Dawley rat assessed as increase in number of rat choosing WAY163909 associated lever at 2 mg/kg, ip treated 15 mins prior to WAY163909 addition and measured after 15 mins in presence of 5HT2CR antagonist SB242084 by drug discrimination test (reference value: 53%); format: functional
Summary of the method: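 Two-lever FR20 drug discrimination in male Sprague-Dawley rats (n = 13) trained on WAY163909 0.75 mg/kg ip versus saline. SB242084 (0.5 mg/kg ip) given 15 min before WAY163909. Test compound (2 mg/kg ip) given 15 min before WAY163909 (0.5 mg/kg ip). Rats placed in chambers 15 min after WAY163909. Read-out is the percentage of rats choosing the WAY163909 lever.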

[12] = Cmax in Sprague-Dawley rat at 20 mg/kg, po; format: ADME, organism-based; design: dose 20 mg/kg, route oral; conditions: in vivo
Summary of the method: (§2)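 Male Sprague-Dawley rats, 200–250 g, n = 3/group, randomly assigned; dosed 10 mg/kg iv or 20 mg/kg po in 10% DMSO:90% HP-β-CD. Retro-orbital blood sampled predose and 0.08 (iv only), 0.25, 0.5, 1, 2, 4, 8, 24 h. Noncompartmental analysis; Cmax read directly from plasma concentration–time plot; mean ± SEM.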

[13] = biological target: Sodium-dependent noradrenaline transporter (Homo sapiens, UniProt P23975); experiment: Displacement of [3H]-nisoxetine from human NET stably expressed in HEK cell membranes at 10 uM incubated for 90 mins under dark condition by scintillation counting analysis relative to control
Chain of Sodium-dependent noradrenaline transporter (P23975 whole entry): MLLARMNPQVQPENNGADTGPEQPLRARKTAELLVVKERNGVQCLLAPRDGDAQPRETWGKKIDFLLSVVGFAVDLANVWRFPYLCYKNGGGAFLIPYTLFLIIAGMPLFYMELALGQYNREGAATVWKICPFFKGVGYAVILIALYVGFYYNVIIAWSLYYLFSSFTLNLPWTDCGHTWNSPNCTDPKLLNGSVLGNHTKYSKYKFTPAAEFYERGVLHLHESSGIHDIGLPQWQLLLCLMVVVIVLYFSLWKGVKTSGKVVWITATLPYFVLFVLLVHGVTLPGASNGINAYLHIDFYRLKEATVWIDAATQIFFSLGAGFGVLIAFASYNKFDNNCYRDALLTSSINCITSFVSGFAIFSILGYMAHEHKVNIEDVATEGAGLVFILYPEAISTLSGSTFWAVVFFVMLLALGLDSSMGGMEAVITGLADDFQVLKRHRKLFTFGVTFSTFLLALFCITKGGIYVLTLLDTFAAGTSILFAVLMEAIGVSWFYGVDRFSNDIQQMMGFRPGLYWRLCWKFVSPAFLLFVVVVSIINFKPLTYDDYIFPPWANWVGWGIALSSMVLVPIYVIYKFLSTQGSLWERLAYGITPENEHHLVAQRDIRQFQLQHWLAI

[14] = Cmax in Sprague-Dawley rat at 10 mg/kg, iv; format: ADME, organism-based; design: dose 10 mg/kg, route intravenous; conditions: in vivo; summary of the method: as §2
[15] = Half life in rat liver microsomes at 10 uM in presence of NADPH; format: ADME, Microsome
[16] = biological target: D(1A) dopamine receptor (Homo sapiens) (UniProt P21728); experiment: Displacement of [3H]-SCH23390 from human dopamine D1 receptor transiently expressed in HEKT cell membranes at 10 uM incubated for 90 mins under dark condition by scintillation counting analysis relative to control

O=C(NC[C@H](O)CO)[C@@H]1C[C@H](c2ccccc2)CCN1 (mixture of isomers)
inhibition [1]: 7%
inhibition [2]: 6.3%
inhibition at 10 µM (CYP2C9): 0%
inhibition at 1.5 h, 10 µM (5-HT2A receptor): -4.3%
inhibition [3]: 40.8%
inhibition at 10 µM (CYP2D6): 1.9%
inhibition [4]: 28.4%
inhibition [5]: 23.3%
inhibition [6]: -7.6%
inhibition [7]: 2.2%
Activity [8]: Not Active
inhibition [9]: 15.3%
inhibition [10]: -4.8%
Fu [11]: 66%
Activity (Rattus norvegicus): 0%
Cmax [12]: 411.3 ng/mL
inhibition [13]: 74.4%
Cmax [14]: 2408.6 ng/mL
t1/2 [15]: > 4 h
inhibition [16]: 9.7%
